M5 PAM: CHRM5 positive allosteric modulation | P08912 | CHO-K1 hM5, Fluo-8 calcium, ACh EC20 PAM; 0% = ACh EC20, 100% = ACh EC100 | activation, % at 3 µM | 360,000 compounds, 0.3% hits | AID 624038;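 active = activation above the run cutoff, the mean activation of all test compounds plus 3 SD, cut at about 18% in these data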
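Assay system: CHO-K1 hM5 cells. Also added: acetylcholine at EC20 concentration, added after compound. Dosing: 3 µM, single dose. Times: compound preincubation 140 s before EC20 acetylcholine addition. Signal: Fluo-8 calcium fluorescence. Measure: % activation relative to EC20 and EC100 ACh responses. Repeats: singlicate, one well per test compound.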
M1 antag: human CHRM1 antagonism | P11229 | CHO-K1 hM1, Fluo-8 calcium fluorescence, ACh EC80 antagonist | inhibition, % at 3 µM | 360,000 compounds, 1.3% hits;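 active = percent inhibition above its own plate's cutoff, namely the mean of that plate's compound wells plus 3 SD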;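 also: peak over basal fluorescence ratio during 140 s after agonist addition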
Target sequence (P11229 whole entry, looked up): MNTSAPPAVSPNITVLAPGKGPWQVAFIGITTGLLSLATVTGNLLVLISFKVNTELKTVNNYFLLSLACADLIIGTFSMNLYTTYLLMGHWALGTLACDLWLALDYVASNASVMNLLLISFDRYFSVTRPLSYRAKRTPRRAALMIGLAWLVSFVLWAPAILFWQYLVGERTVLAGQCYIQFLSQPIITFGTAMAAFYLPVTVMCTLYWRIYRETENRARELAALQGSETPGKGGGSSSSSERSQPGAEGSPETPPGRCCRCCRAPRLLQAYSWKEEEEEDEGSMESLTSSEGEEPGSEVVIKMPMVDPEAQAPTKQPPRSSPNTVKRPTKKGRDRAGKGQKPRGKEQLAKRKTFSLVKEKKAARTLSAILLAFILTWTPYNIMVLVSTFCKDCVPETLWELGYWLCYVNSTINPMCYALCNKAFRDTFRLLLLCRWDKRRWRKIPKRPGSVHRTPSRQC
M5 ag: agonists of human muscarinic M5 receptor (CHRM5). P08912. 360,000 compounds, 0.19% hits. CHO-K1 hM5 cells, Fluo-8 calcium fluorescence; 0% DMSO wells, 100% maximal acetylcholine response. activation, % at 3 µM;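 active = activation above the run's mean over test compounds plus 3 SD, cut at about 23% in these data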;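 also: signal is peak over basal fluorescence ratio across the kinetic read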
M1 PAM: potentiates human M1 receptor response to acetylcholine; P11229; CHO-K1 hM1, Fluo-8 calcium fluorescence, ACh EC20; 0% = ACh EC20, 100% = maximal ACh; activation, % at 3 µM; 360,000 compounds, 0.088% hits; AID 588819; in the data active = activation above about 19%, passing the limit was not always enough
CHRM5 antagonist: antagonists of human muscarinic M5 receptor (CHRM5) | P08912 | CHO-hM5 cells, Fluo-8 calcium fluorescence, ACh EC80 | 360,000 compounds, 0.59% hits | AID 624040 | inhibition, % at 3 µM;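 active = inhibition above a per-plate cutoff, the mean of that plate's test compounds plus 3 SD, cut at about 27% in these data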
CHRM1 agonist: activates human CHRM1 receptor; P11229; CHO-K1 hM1, Fluo-8 calcium fluorescence, agonist mode; 0% DMSO, 100% acetylcholine EC100; activation, % at 3 µM; 360,000 compounds, 0.33% hits; AID 588814;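 active = activation above the run's mean compound activation plus 3 SD, cut at about 16% in these data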;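 also: peak over basal fluorescence ratio within a 140 s kinetic read after compound addition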
Numbers stand for hits; - = inactive; . = no result given. Rows were chosen to be rich in hits. Some 2% of all compounds tested hit in one or more screens of this group.

SMILES	M5 PAM	M1 antag	M5 ag	M1 PAM	CHRM5 antagonist	CHRM1 agonist
CCOC(=O)C1CCCN(C(=S)Nc2cc(C)cc(C)c2)C1 (centres undefined)	-	67.7	28.4	-	-	62.8
Cc1ccc(NS(=O)(=O)c2cc([N+](=O)[O-])ccc2NNC(=S)Nc2cccc(Cl)c2)c(C)c1	-	-	-	-	-	-
Clc1ccc(OCCN2CCN(c3ncnc4sccc34)CC2)cc1	-	25.3	-	-	32.7	-
Cc1c(N=NC2=C(O)CC(C)(C)CC2=O)cc2c(c1[N+](=O)[O-])C(C)(C)CC2(C)C	23	-	-	-	-	-
CCOC(=O)c1ccc(NC(=O)CCc2nc(-c3ccccc3)no2)cc1	-	31	-	-	-	-
CCCN(C)C1CN(Cc2cn(CCCC(=O)OC)nn2)S(=O)(=O)C1 (centres undefined)	-	.	-	.	-	.
COC(=O)C1(c2ccccc2)NC(c2cccs2)C2C(=O)N(c3ccccc3)C(=O)C21 (centres undefined)	-	-	53.0	-	-	41.2
CN(C)c1ccc(C(=O)/C=C/c2ccc(Br)cc2)cc1	-	-	-	-	-	-
CC(C(=O)Nc1nc(-c2ccc(F)c(F)c2)cs1)N1C(=O)C2CC=CCC2C1=O (centres undefined)	-	31	-	-	-	-
CCOC(=O)[C@]12CCC=C1N(Cc1ccc(Cl)cc1Cl)C(=O)[C@H](CC(=O)NCc1cccs1)C2	-	.	-	.	-	.
CCOC(=O)c1[nH]c(CN2CCN(c3ccc(OC)cc3)CC2)c(C(=O)OCC)c1C	-	-	-	-	-	16.0
Cc1ccc(S(=O)(=O)N(C)C[C@@H]2OCc3cn(nn3)CCCC(=O)N([C@@H](C)CO)C[C@H]2C)cc1	-	-	-	25.2	-	-
OC(c1ccccc1)C(NCCNCc1ccccc1)c1ccccc1 (centres undefined)	-	38	-	-	-	-
COc1ccc(NC(=S)Nc2cccc([N+](=O)[O-])c2)cc1	-	-	-	-	-	-
O=C(NNC(=O)c1ccncc1)Nc1ccccc1	-	-	-	-	-	-
C[C@H](O)[C@@H]1C(=O)N2CCc3ccc(-c4ccccc4)cc3[C@@H]2C[C@@H]1N(C)C(=S)Nc1ccc(F)cc1	-	-	-	-	-	-
C=CCC1(CC=C)CCCN1C(=O)c1cc(COc2cncc(Cl)c2)on1	-	40	-	-	-	-
CCOc1cc(/C=C2\SC(=S)N(Nc3ccccc3)C2=O)ccc1O	-	-	-	-	-	29
COc1cc(OC)c(OC)cc1CN1CCCC(C(=O)c2ccc3c(c2)OCO3)C1 (centres undefined)	-	-	-	-	-	-
CCOC(=O)c1cc(-c2ccccc2)sc1NC(=O)COC(=O)c1cccc(S(N)(=O)=O)c1	-	-	-	-	-	-
O=C(CCC1CCCN(C(=O)c2ccoc2)C1)NCc1ccc(F)c(F)c1 (centres undefined)	-	-	-	-	-	-
CCC(C)C(CO)NCCCn1cnc2c(OC)ncnc21 (centres undefined)	-	20.8	-	-	-	-
C[C@H]1CN([C@@H](C)CO)S(=O)(=O)c2ccc(Br)cc2O[C@H]1CN(C)C(=O)Cc1ccncc1	-	-	-	-	-	-
CC1CCCC(NC(=O)c2cc(S(=O)(=O)N3CCCCC3)c[nH]2)C1C (centres undefined)	-	-	-	-	-	-
COCCNC(=O)c1ccc2c(=O)n(CCOC)c(=O)[nH]c2c1	-	-	-	-	-	-
CCCCCCn1c2c(c(=N)c3c1CCC3)CCC2	-	-	-	-	-	-
CCCCCCCCSC1=CC(=O)C(OC)=C(OC)C1=O	-	-	-	-	-	-
COc1ccccc1N1CCN(CC(=O)Nc2ccccc2C(=O)NCCc2ccccc2)CC1	-	29	-	-	-	-

Screening results: PubChem, The Scripps Research Institute Molecular Screening Center
